Measured values: ChEMBL document CHEMBL1135639, “Array-based structure and gene expression relationship study of antitumor sulfonamides including N-[2-[(4-hydroxyphenyl)amino]-3-pyridinyl]-4-methoxybenzenesulfonamide and N-(3-chloro-7-indolyl)-1,4-benzenedisulfonamide” (J Med Chem, 2002)
Values joined by “and” are separate entries in the source; they are usually repeats but may differ in a detail not shown here. Identical values can stand only once.

Experiments:
Tubulin = Tubulin (Bos taurus, UniProt Q6B856+Q862L2+Q862F3); assay: Inhibitory activity against tubulin polymerization.; type: functional
Procedure, shortened: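 Bovine brain microtubule protein (1 mg/mL) in 0.1 M MES, 1 mM EGTA, 0.5 mM MgCl2, pH 6.8, with 5% DMSO final. Compound at 0.30–100 µM, held 30 min at 4 °C, then warmed to 37 °C with 1 mM GTP. Turbidity followed at 350 nm; the 30 min value is plotted against log concentration. IC50 by least squares, triplicate.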

HCT-116 [1] = assay: Effective concentration to inhibit cell proliferation by 50% relative to untreated control cell after 72 hr of continuous exposure in HCT116-C9 -C1cell line; type: functional, cell-based; settings: Homo sapiens, HCT-116, 72 h
P388 [2] = assay: Effective concentration to inhibit cell proliferation by 50% relative to untreated control cell after 72 hr of continuous exposure in P388 cell line; type: functional, cell-based; settings: Mus musculus, P388, 72 h
HCT-116 [3] = assay: Effective concentration to inhibit cell proliferation by 50% relative to untreated control cell after 72 hr of continuous exposure in HCT116-C9 cell line; type: functional, cell-based; settings: Homo sapiens, HCT-116, 72 h
P388 [4] = assay: Effective concentration to inhibit cell proliferation by 50% relative to untreated control cell after 72 hr of continuous exposure in P388/4.0 r-M cell line; type: functional, cell-based; settings: Mus musculus, P388, 72 h
[5] = Relative resistance value as the ratio of IC50 for the resistant cell line to that of parental cell line.; type: functional
Procedure, shortened: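 Ratio of MTT IC50 (72 h exposure) in the resistant subclone to that in the parental line: P388/4.0r-M versus P388, and HCT116-C9-C1 versus HCT116-C9. IC50s come from two triplicate runs each.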

IC50 (Tubulin) [nM]	IC50 (HCT-116 [1]) [nM]	IC50 (P388 [2]) [nM]	IC50 (HCT-116 [3]) [nM]	IC50 (P388 [4]) [nM]	SMILES	Relative resistance [5]
> 100000					NS(=O)(=O)c1ccc(S(=O)(=O)Nc2cccc3cc[nH]c23)cc1	
9500	2200	1200	370	1200	COc1ccc(S(=O)(=O)Nc2cccc3c(Cl)c[nH]c23)cc1	
> 100000					N#Cc1ccc(S(=O)(=O)Nc2cccc3c(Cl)c[nH]c23)cc1	
2100					COc1ccc(S(=O)(=O)Nc2cccc3cc(Cl)[nH]c23)cc1	
> 100000					NS(=O)(=O)c1ccc(C(=O)Nc2cccc3c(Cl)c[nH]c23)cc1	
2200	960	190	900	15000	COc1ccc(S(=O)(=O)Nc2cccnc2Nc2ccc(O)cc2)cc1 [ABT-751]	
> 100000	29000	610	210	590	NS(=O)(=O)c1ccc(S(=O)(=O)Nc2cccc3c(Cl)c[nH]c23)cc1 [INDISULAM]	0.97 and 1.4
